Data on 1 molecule can be found in article PMC9512414 (International Journal of Nanomedicine, 2022).

This test concerns lung tumor. As to the kind of experiment: 18F-FDG PET imaging of Kras metastatic lung cancer patients. It counts as in vivo. As to conditions: Kras metastatic patients (Stage IV), in relation to control groups. Put shortly: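 Patients had 18F-FDG PET/CT at baseline before combined test treatment, after three treatment cycles (interim), and after treatment ended (late). Each patient had at least two scans. Images were reconstructed by ordered subset expectation maximization with six iterations and 12 subsets.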

B1: Daclizumab: FDA-approved drug, CD25 inhibitor (antibody, chains of the INN, looked up, V domains shown)
VH: QVQLVQSGAEVKKPGSSVKVSCKASGYTFTSYRMHWVRQAPGQGLEWIGYINPSTGYTEYNQKFKDKATITADESTNTAYMELSSLRSEDTAVYYCARGGGVFDYWGQGTLVTVSS
VL: DIQMTQSPSTLSASVGDRVTITCSASSSISYMHWYQQKPGKAPKLLIYTTSNLASGVPARFSGSGSGTEFTLTISSLQPDDFATYYCHQRSTYPLTFGQGTKVEVK
Regarding B1, the “tumor burden by comparative 18F-FDG PET imaging” value was “lower tumor burden”.
